The record followed here is ChEMBL document CHEMBL5143731, “N-Acylamino Saccharin as an Emerging Cysteine-Directed Covalent Warhead and Its Application in the Identification of Novel FBPase Inhibitors toward Glucose Reduction” (J Med Chem, 2022).

For series [1], the target named is T1, Tyrosine-protein kinase JAK3 (Homo sapiens) (UniProt P52333).
T1 sequence (whole entry): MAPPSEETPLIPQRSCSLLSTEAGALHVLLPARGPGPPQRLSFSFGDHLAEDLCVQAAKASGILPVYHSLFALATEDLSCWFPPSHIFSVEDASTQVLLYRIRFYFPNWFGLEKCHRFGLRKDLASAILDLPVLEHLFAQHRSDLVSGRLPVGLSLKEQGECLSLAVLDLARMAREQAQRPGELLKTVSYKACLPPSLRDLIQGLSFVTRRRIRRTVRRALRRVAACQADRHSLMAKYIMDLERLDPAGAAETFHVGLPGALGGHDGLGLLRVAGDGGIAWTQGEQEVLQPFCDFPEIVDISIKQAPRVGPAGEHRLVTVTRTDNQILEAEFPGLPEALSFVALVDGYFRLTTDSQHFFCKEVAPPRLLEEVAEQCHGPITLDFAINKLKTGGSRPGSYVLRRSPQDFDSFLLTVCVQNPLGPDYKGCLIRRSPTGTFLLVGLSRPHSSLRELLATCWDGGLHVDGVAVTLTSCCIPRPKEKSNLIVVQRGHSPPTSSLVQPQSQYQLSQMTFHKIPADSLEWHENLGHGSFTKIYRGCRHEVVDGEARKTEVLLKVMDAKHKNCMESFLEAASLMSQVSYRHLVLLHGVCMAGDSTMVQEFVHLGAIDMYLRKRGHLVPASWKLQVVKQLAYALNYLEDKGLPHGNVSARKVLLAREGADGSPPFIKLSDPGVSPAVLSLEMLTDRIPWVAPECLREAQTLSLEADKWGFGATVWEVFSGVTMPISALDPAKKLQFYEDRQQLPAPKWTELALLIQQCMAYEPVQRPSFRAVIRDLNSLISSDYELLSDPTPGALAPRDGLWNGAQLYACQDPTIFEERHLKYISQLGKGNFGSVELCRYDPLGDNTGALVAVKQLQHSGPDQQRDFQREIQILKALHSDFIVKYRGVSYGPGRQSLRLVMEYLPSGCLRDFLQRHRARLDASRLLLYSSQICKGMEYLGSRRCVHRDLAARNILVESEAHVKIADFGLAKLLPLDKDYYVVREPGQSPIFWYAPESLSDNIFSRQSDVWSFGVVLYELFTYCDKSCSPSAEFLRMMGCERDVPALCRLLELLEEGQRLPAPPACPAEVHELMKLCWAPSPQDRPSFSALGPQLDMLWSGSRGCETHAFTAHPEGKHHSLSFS
The series is described as follows: Inhibition of JAK3 (unknown origin) at 300 uM measured after 40 mins in presence of ATP by luminescence assay relative to control. Summed up: (§1)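 Kinase reaction (50 μL): 40 mM Tris pH 7.4, 10 mM MgCl2, 0.1 mg/mL BSA, 1 mM DTT, 10 μM ATP, kinase and substrate, with 1% final DMSO. Run 40 min at 30 °C. Residual ATP read by Kinase-Glo Plus luminescence, inversely related to kinase activity.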

Series [2] in a line: Half life of the compound in buffer. The format is physicochemical. Summed up: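 Electrophile (20 μmol) incubated at 37 °C either in pH 7.4 buffer, or in DMSO-d6/D2O (5:1), with or without glutathione. Decay followed by 1H NMR kinetics. First-order rate constant kpseudo-1st taken from ln[electrophile] versus time; t1/2 = 0.693/(60×k), in min.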
The target of series [3] is Epidermal growth factor receptor (Homo sapiens) (UniProt P00533). The series is described as follows: Inhibition of EGFR (unknown origin) at 300 uM measured after 40 mins in presence of ATP by luminescence assay relative to control. Summed up: as §1
Chain of Epidermal growth factor receptor (Homo sapiens) (P00533 whole entry): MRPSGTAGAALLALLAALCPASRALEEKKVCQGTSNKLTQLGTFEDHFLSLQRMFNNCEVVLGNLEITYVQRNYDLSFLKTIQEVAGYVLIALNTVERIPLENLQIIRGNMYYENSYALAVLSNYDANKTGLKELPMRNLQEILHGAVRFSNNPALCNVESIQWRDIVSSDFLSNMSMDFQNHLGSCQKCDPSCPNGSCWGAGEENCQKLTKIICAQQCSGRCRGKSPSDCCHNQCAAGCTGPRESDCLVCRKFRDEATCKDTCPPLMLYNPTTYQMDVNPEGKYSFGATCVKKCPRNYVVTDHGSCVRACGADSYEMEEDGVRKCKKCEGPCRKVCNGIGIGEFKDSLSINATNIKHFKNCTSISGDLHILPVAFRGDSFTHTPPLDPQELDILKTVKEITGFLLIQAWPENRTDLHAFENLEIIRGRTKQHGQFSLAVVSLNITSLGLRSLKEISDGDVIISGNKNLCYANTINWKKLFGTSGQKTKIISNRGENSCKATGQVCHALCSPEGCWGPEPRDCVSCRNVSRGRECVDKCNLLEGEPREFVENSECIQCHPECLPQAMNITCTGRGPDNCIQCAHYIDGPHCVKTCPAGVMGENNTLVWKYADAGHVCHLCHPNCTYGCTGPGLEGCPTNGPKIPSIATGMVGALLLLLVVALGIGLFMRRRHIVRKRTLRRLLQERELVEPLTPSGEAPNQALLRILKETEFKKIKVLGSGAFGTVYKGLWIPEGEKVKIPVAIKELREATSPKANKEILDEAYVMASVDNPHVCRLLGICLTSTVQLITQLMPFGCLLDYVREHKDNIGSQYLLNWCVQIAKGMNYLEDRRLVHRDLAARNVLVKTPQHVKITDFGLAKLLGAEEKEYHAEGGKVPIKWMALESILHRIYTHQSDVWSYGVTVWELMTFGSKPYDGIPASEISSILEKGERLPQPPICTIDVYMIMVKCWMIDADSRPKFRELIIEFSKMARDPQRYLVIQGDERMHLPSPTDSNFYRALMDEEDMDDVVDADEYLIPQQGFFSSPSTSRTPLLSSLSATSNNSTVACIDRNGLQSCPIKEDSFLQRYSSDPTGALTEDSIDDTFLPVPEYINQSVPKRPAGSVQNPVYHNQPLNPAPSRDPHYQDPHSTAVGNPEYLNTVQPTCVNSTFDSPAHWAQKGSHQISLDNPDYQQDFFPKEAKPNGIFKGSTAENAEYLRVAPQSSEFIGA
The species named for series [4] is Homo sapiens. Put plainly: Selectivity ratio of IC50 for human FBPase to IC50 for recombinant ALDOB (unknown origin). Summed up:
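Aldolase (ALDOA/B/C) IC50 by NADH-coupled assay: enzyme plus serial compound dilutions, 0.41 mM NADH and TPI in 0.1 M Tris pH 7.4/0.2 M K-acetate, 3 min at 37 °C. Started with FBP and […], A340 read every 30 s for 6 min. Ratios against the FBPase IC50 from malachite green phosphate assay (620 nm).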

The species entered for series [5] is Homo sapiens. Put plainly: Selectivity ratio of IC50 for human FBPase to IC50 for human GAPDH. A digest of the protocol: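 Recombinant human GAPDH (His-tag, E. coli; 0.1 mg/mL final) preincubated 30 min with compound in 10 mM sodium pyrophosphate pH 8.5 at 37 °C. Started with arsenate, 4 mM NAD+ and 12 mM G3P; A340 at 4 min. Ratio taken against FBPase IC50 from the malachite green phosphate-release assay.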

The test system of series [6] is Mus musculus. Put plainly: Hypoglycemic activity in 12 hrs fasted ICR mouse assessed as reduction in blood glucose AUC (0 to 2 hrs) at 30 mg/kg, ip measured after 2 hrs. The format is functional. Set-up: scale not given: the % may be the effect or the level left. A digest of the protocol: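 OGTT: 12 h-fasted ICR mice (n = 6 per group) dosed ip (10 or 30 mg/kg in 10% ricinus oil/water), with vehicle and metformin 250 mg/kg controls, 1 h before oral glucose 2 g/kg. Tail blood glucose by glucometer at 0, 0.25, 0.5, 1, 1.5 and 2 h; AUC 0−2 h computed. Food withheld.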

Series [7] concerns the target T2, Fructose-1,6-bisphosphatase 1 (Homo sapiens) (UniProt P09467).
T2 sequence (whole entry): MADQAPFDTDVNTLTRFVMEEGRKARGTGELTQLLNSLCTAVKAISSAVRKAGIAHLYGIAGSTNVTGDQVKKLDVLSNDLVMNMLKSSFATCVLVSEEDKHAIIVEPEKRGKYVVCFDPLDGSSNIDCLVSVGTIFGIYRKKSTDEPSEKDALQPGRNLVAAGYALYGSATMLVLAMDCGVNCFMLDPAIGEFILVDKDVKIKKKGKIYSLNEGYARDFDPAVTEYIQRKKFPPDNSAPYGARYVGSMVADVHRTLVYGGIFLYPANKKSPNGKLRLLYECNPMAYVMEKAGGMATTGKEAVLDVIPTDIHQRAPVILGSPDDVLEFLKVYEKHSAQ
The series is described as follows: Inhibition of human FBPase in ICR mouse serum starved primary hepatocytes assessed as glucose lowering effect. Type of series: cell-based. Particulars: Hepatocyte, dose 50-300 µM. Summed up: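 Primary mouse hepatocytes serum-starved overnight, then exposed in DMEM for 6 h to test compounds (50−300 μM), metformin 1 mM or saccharin 50 or 100 μM. Gluconeogenesis assessed as glucose in the culture medium. Mean ± SEM reported, Student's t-test versus vehicle.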

The nature of series [8]: Drug uptake in 12 hrs fasted ICR mouse assessed as plasma concentration at 30 mg/kg, ip measured after 6 hrs by LC-MS/MS analysis. The format is ADME, organism-based. Particulars: in vivo. A digest of the protocol: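 Plasma levels of parent and of released saccharin followed over 0−24 h after a single 30 mg/kg ip dose to 12 h-fasted male ICR mice. Plasma was obtained from K2EDTA blood (4 °C spin, stored at −70 °C) and measured by LC−MS/MS.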

Series [9] has as its system Mus musculus. Put plainly: Hypoglycemic activity in ICR mouse assessed as improvement in glucose tolerance at 10 to 30 mg/kg, ip administered 1 hr prior to oral glucose at 2 g/kg and measured after 0.25 hr by OGTT. The conditions noted are these: dose 10-30 mg/kg.

Activity calls are given as the source filed them.

`O=C(NCc1ccccc1)N1C(=O)c2ccccc2S1(=O)=O`: the inhibition in series [1] and in series [3] was less than 50% throughout. The molecule further had a half-life in series [2] of more than 167 h. The Ratio IC50 in the series listed under Homo sapiens [4] and in the series filed under Homo sapiens [5] was more than 25 in each case. The Activity with Mus musculus [6] was 17.7%. The inhibition result in series [7] was “Active”. Also, the Cp result in series [8] was “Active”. Moreover, the outcome with Mus musculus [9] was Active.

One may read the inhibition as the drop in the measured response relative to a control, in per cent. For orientation: half-life means the time needed for the level to fall by half in the phase considered.
